# Source: ChEMBL document CHEMBL1155236, “Identification of biphenyl-based hybrid molecules able to decrease the intracellular level of Bcl-2 protein in Bcl-2 overexpressing leukemia cells” (J Med Chem, 2009)
# Activity calls are given as the source filed them. The rule behind the calls is not given here.
# How the values were obtained:
# [1] = system: K562; test: Cell cycle arrest in human K562 cells by accumulation at G1 phase at 30 uM after 24 hrs using propidium iodide staining by FACS; assay type: functional
# How it was run: (§1)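 K562 cells treated for 24, 48 or 72 h. Cells stained with propidium iodide and cell-cycle phase distribution analysed by flow cytometry against untreated cells. The sub-G0–G1 peak was taken as apoptotic.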
# [2] = system: K562; test: Cell cycle arrest in human K562 cells by accumulation at S phase at 30 uM after 24 hrs using propidium iodide staining by FACS; assay type: functional; how it was run: as §1
# [3] = system: K562; test: Cell cycle arrest in human K562 cells by accumulation at G2/M phase at 30 uM after 24 hrs using propidium iodide staining by FACS; assay type: functional; how it was run: as §1
# [4] = system: K562; test: Cell cycle arrest in human K562 cells by accumulation at sub-G1 (apoptotic) phase at 30 uM after 24 hrs using propidium iodide staining by FACS; assay type: functional; how it was run: as §1
# [5] = system: K562; test: Cell cycle arrest in human K562 cells by accumulation at G1 phase at 30 uM after 48 hrs using propidium iodide staining by FACS; assay type: functional; how it was run: as §1
# [6] = system: K562; test: Cell cycle arrest in human K562 cells by accumulation at S phase at 30 uM after 48 hrs using propidium iodide staining by FACS; assay type: functional; how it was run: as §1
# [7] = system: K562; test: Cell cycle arrest in human K562 cells by accumulation at G2/M phase at 30 uM after 48 hrs using propidium iodide staining by FACS; assay type: functional; how it was run: as §1
# [8] = system: K562; test: Cell cycle arrest in human K562 cells by accumulation at sub-G1 (apoptotic) phase at 30 uM after 48 hrs using propidium iodide staining by FACS; assay type: functional; how it was run: as §1
# [9] = system: K562; test: Cell cycle arrest in human K562 cells by accumulation at G1 phase at 30 uM after 72 hrs using propidium iodide staining by FACS; assay type: functional; how it was run: as §1
# [10] = system: K562; test: Cell cycle arrest in human K562 cells by accumulation at S phase at 30 uM after 72 hrs using propidium iodide staining by FACS; assay type: functional; how it was run: as §1
# [11] = system: K562; test: Cell cycle arrest in human K562 cells by accumulation at G2/M phase at 30 uM after 72 hrs using propidium iodide staining by FACS; assay type: functional; how it was run: as §1
# [12] = system: K562; test: Cell cycle arrest in human K562 cells by accumulation at sub-G1 (apoptotic) phase at 30 uM after 72 hrs using propidium iodide staining by FACS; assay type: functional; how it was run: as §1
# [13] = system: K562; test: Induction of apoptosis in human K562 cells assessed as decrease in Bcl-2 expression at 30 uM after 24 hrs by flow cytometry; assay type: functional; set-up: scale not given: the % may be the effect or the level left
# How it was run: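 K562 cells cultured 24 h with compound at 30 μM or without (control). Intracellular Bcl-2 read by flow cytometry after staining with FITC-conjugated anti-Bcl-2 monoclonal antibody. Treated histograms compared with control histograms.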
# [14] = system: HL-60; test: Induction of apoptosis in human HL60 cells assessed as induction of cell differentiation marker CD61 expression at 10 uM after 120 hrs by flow cytometry; assay type: functional, cell-based
# How it was run: (§2)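 HL60 or K562 cells exposed to 10 μM compound or no compound (control) for 120 h (5 days). Surface CD11c and CD61 read by flow cytometry with PE- or FITC-conjugated monoclonal antibodies. Treated cells compared with untreated cells.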
# [15] = system: HL-60; test: Induction of apoptosis in human HL60 cells assessed as induction of cell differentiation marker CD11c expression at 10 uM after 120 hrs by flow cytometry; assay type: functional, cell-based; how it was run: as §2
# [16] = system: K562; test: Induction of apoptosis in human K562 cells assessed as induction of cell differentiation marker CD61 expression at 10 uM after 120 hrs by flow cytometry; assay type: functional, cell-based; how it was run: as §2
# [17] = system: K562; test: Induction of apoptosis in human K562 cells assessed as induction of cell differentiation marker CD11c expression at 10 uM after 120 hrs by flow cytometry; assay type: functional, cell-based; how it was run: as §2
# [18] = system: HL-60; test: Antiproliferative activity against human HL60 cells after 48 hrs by trypan blue method; assay type: functional, cell-based; conditions: HL-60, 48 h
# How it was run: (§3)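 Growth inhibition read by counting cells with an automatic cell counter after 48 h of compound exposure. IC50 is the concentration inhibiting 50% of cell growth.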
# [19] = system: K562; test: Antiproliferative activity against human K562 cells after 48 hrs by trypan blue method; assay type: functional, cell-based; conditions: K562, 48 h; how it was run: as §3
# [20] = system: HL-60; test: Induction of apoptosis in human HL60 cells assessed as morphological changes after 48 hrs by annexin V assay; assay type: functional, cell-based; conditions: HL-60, 48 h
# How it was run: (§4)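 HL60 or K562 cells treated for 48 h. Apoptosis scored by morphological assay and annexin V test. AC50 is the concentration inducing apoptosis in 50% of cells.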
# [21] = system: K562; test: Induction of apoptosis in human K562 cells assessed as morphological changes after 48 hrs by annexin V assay; assay type: functional, cell-based; conditions: K562, 48 h; how it was run: as §4
# [22] = Cytotoxicity against human lymphocytes after 48 hrs by trypan blue method; assay type: cell-based; conditions: Lymphocyte; how it was run: as §3
# [23] = system: K562; test: Cell cycle arrest in human K562 cells by accumulation at G1 phase at 130 uM after 24 hrs using propidium iodide staining by FACS; assay type: functional; how it was run: as §1
# [24] = system: K562; test: Cell cycle arrest in human K562 cells by accumulation at S phase at 130 uM after 24 hrs using propidium iodide staining by FACS; assay type: functional; how it was run: as §1
# [25] = system: K562; test: Cell cycle arrest in human K562 cells by accumulation at G2/M phase at 130 uM after 24 hrs using propidium iodide staining by FACS; assay type: functional; how it was run: as §1
# [26] = system: K562; test: Cell cycle arrest in human K562 cells by accumulation at A phase at 130 uM after 24 hrs using propidium iodide staining by FACS; assay type: functional; how it was run: as §1
# [27] = system: K562; test: Cell cycle arrest in human K562 cells by accumulation at G1 phase at 130 uM after 48 hrs using propidium iodide staining by FACS; assay type: functional; how it was run: as §1
# [28] = system: K562; test: Cell cycle arrest in human K562 cells by accumulation at S phase at 130 uM after 48 hrs using propidium iodide staining by FACS; assay type: functional; how it was run: as §1
# [29] = system: K562; test: Cell cycle arrest in human K562 cells by accumulation at G2/M phase at 130 uM after 48 hrs using propidium iodide staining by FACS; assay type: functional; how it was run: as §1
# [30] = system: K562; test: Cell cycle arrest in human K562 cells by accumulation at A phase at 130 uM after 48 hrs using propidium iodide staining by FACS; assay type: functional; how it was run: as §1
# [31] = system: K562; test: Cell cycle arrest in human K562 cells by accumulation at G1 phase at 130 uM after 72 hrs using propidium iodide staining by FACS; assay type: functional; how it was run: as §1
# [32] = system: K562; test: Cell cycle arrest in human K562 cells by accumulation at S phase at 130 uM after 72 hrs using propidium iodide staining by FACS; assay type: functional; how it was run: as §1
# [33] = system: K562; test: Cell cycle arrest in human K562 cells by accumulation at G2/M phase at 130 uM after 72 hrs using propidium iodide staining by FACS; assay type: functional; how it was run: as §1
# [34] = system: K562; test: Cell cycle arrest in human K562 cells by accumulation at A phase at 130 uM after 72 hrs using propidium iodide staining by FACS; assay type: functional; how it was run: as §1
smiles,measurement,setting,value
O=C1C[C@H](c2ccc(-c3ccc(CO)cc3)cc2)C2(C(=O)c3ccccc3C2=O)[C@H](c2ccccc2)C1,Activity,[1],47%
same,Activity,[2],34%
same,Activity,[3],19%
same,Activity,[4],4%
same,Activity,[5],48%
same,Activity,[6],30%
same,Activity,[7],22%
same,Activity,[8],6%
same,Activity,[9],48%
same,Activity,[10],32%
same,Activity,[11],20%
same,Activity,[12],11%
same,Activity,[13],4.3%
same,Activity,[14],Active
same,Activity,[15],Active
same,Activity,[16],inactive
same,Activity,[17],inactive
same,IC50,[18],6 µM
same,IC50,[19],14 µM
same,AC50,[20]; read-out: AC50,12 µM
same,AC50,[21],80 µM
same,IC50,[22]; read-out: IC50,286 µM
CC1(C)OC(=O)C2(C(=O)O1)[C@@H](c1ccc(O)cc1)CC(=O)C[C@H]2c1ccc(O)cc1,IC50,[18],87 µM
same,IC50,[19],> 100 µM
COc1ccc(-c2ccc([C@H]3CC(=O)C[C@@H](c4ccccc4)C34C(=O)c3ccccc3C4=O)cc2)cc1,IC50,[18],> 100 µM
same,IC50,[19],> 100 µM
O=C1C[C@H](c2cnc[nH]2)C2(C(=O)c3ccccc3C2=O)[C@H](c2ccc(O)cc2)C1,IC50,[18],86 µM
same,IC50,[19],95 µM
CC1(C)OC(=O)C2(C(=O)O1)[C@@H](c1ccc(-c3ccc(-c4ccc(O)cc4)cc3)cc1)CC(=O)C[C@H]2c1ccccc1,Activity,[1],65%
same,Activity,[2],26%
same,Activity,[3],11%
same,Activity,[4],2%
same,Activity,[5],72%
same,Activity,[6],22%
same,Activity,[7],6%
same,Activity,[8],2%
same,Activity,[9],72%
same,Activity,[10],20%
same,Activity,[11],8%
same,Activity,[12],2%
same,Activity,[13],4.9%
same,Activity,[14],Active
same,Activity,[15],Active
same,Activity,[16],inactive
same,Activity,[17],inactive
same,IC50,[18],16 µM
same,IC50,[19],8 µM
same,AC50,[20]; read-out: AC50,32 µM
same,AC50,[21]; read-out: AC50,> 100 µM
same,IC50,[22]; read-out: IC50,185 µM
OCc1ccc(-c2cc(O)cc(O)c2)cc1,IC50,[18],> 80 µM
same,IC50,[19],> 80 µM
same,AC50,[20]; read-out: AC50,> 80 µM
same,AC50,[21]; read-out: AC50,> 80 µM
CC1(C)OC(=O)C2(C(=O)O1)[C@@H](c1ccc(-c3ccc(CO)cc3)cc1)CC(=O)C[C@H]2c1ccccc1,IC50,[18],20 µM
same,IC50,[19],38 µM
O=C1C[C@H](c2ccc(O)cc2)C2(C(=O)c3ccccc3C2=O)[C@H](c2ccc(O)cc2)C1,IC50,[18],28 µM
same,IC50,[19],73 µM
O=C1C[C@H](c2ccc(-c3ccc(O)cc3)cc2)C2(C(=O)c3ccccc3C2=O)[C@H](c2ccccc2)C1,Activity,[1],44%
same,Activity,[2],39%
same,Activity,[3],17%
same,Activity,[4],4%
same,Activity,[5],35%
same,Activity,[6],61%
same,Activity,[7],4%
same,Activity,[8],53%
same,Activity,[9],34%
same,Activity,[10],61%
same,Activity,[11],2%
same,Activity,[12],55%
same,Activity,[13],32.8%
same,IC50,[18],6 µM
same,IC50,[19],8 µM
same,AC50,[20]; read-out: AC50,11 µM
same,AC50,[21]; read-out: AC50,25 µM
same,IC50,[22]; read-out: IC50,215 µM
Oc1ccc(-c2ccc(-c3cc(O)cc(O)c3)cc2)cc1,IC50,[19],20 µM
same,AC50,[21],75 µM
Oc1ccc(-c2cc(O)cc(O)c2)cc1,IC50,[18],> 80 µM
same,IC50,[19],> 80 µM
same,AC50,[20],> 80 µM
same,AC50,[21]; read-out: AC50,> 80 µM
O=C1C[C@H](c2ccccc2)C2(C(=O)c3ccccc3C2=O)[C@H](c2ccccc2)C1,Activity,[23],27%
same,Activity,[24],61%
same,Activity,[25],12%
same,Activity,[26],13%
same,Activity,[27],26%
same,Activity,[28],40%
same,Activity,[29],34%
same,Activity,[30],18%
same,Activity,[31],7%
same,Activity,[32],21%
same,Activity,[33],72%
same,Activity,[34],20%
same,IC50,[18],20 µM
same,IC50,[19],98 µM
O=C1C[C@H](c2ccc(O)cc2)C2(C(=O)c3ccccc3C2=O)[C@H](c2ccccc2)C1,IC50,[18],23 µM
same,IC50,[19],25 µM
CC1(C)OC(=O)C2(C(=O)O1)[C@@H](c1ccc(-c3ccc(O)cc3)cc1)CC(=O)C[C@H]2c1ccccc1,Activity,[1],46%
same,Activity,[2],43%
same,Activity,[3],11%
same,Activity,[4],7%
same,Activity,[5],39%
same,Activity,[6],52%
same,Activity,[7],9%
same,Activity,[8],46%
same,Activity,[9],37%
same,Activity,[10],54%
same,Activity,[11],9%
same,Activity,[12],47%
same,Activity,[13],31.2%
same,IC50,[18],8 µM
same,IC50,[19],9 µM
same,AC50,[20],16 µM
same,AC50,[21],33 µM
same,IC50,[22],172 µM
O=C1C[C@H](c2ncc[nH]2)C2(C(=O)c3ccccc3C2=O)[C@H](c2ncc[nH]2)C1,IC50,[18],> 100 µM
same,IC50,[19],> 100 µM
CC1(C)OC(=O)C2(C(=O)O1)[C@@H](c1c[nH]c3ccccc13)CC(=O)C[C@H]2c1ccccc1,IC50,[18],62 µM
same,IC50,[19],> 100 µM
